Data on 6 compounds can be found in ChEMBL document CHEMBL4433233, “Folic acid conjugates of a bleomycin mimic for selective targeting of folate receptor positive cancer cells” (Bioorg Med Chem Lett, 2019).

Activity calls are given as the source filed them. No cut-off for these calls is given here.

In data set [1] the test system is KB. The experiment in a line: Induction of ROS generation in human KB cells at 30 uM incubated for 72 hrs by APF probe-based flow cytometer analysis relative to control. The format is functional. The essentials:
(§1)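 Cells were treated with 30 μM compound. Highly reactive oxygen species were detected with the APF probe, and APF mean fluorescence intensity was measured by FACS and normalized to solvent control.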

The species entered for data set [2] is Homo sapiens. The experiment in a line: Displacement of folate-FITC from folate receptor in human KB cells at 25 to 1000 pmol incubated for 10 mins by FITC staining-based FACS analysis. Type of data set: cell-based. The gist of the method: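 Competition binding in 0.5·10^6 KB cells per experiment. Compound at 25, 50, 100, 250, 500 or 1000 pmol was combined with 50 pmol Folate-FITC. Cell-bound fluorescence was read by FACS as MFI on channel PL-1. Mean ± SEM, N ≥ 5.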

Data set [3] concerns KB. Nature of the data set: Cytotoxicity against human KB cells in low folate medium assessed as reduction in metabolic activity at 1 to 150 uM incubated for 24 to 72 hrs by MTS assay. The format is functional, cell-based. The gist of the method: (§2)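 MTS metabolic-activity assay in low folate RPMI-1640 with 10% dialyzed FCS and 2 nM FA. Compound concentrations ran from 1 to 150 μM, with incubation for 24, 48 and 72 h. IC50 values were derived from the concentration-response data.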
Background: Tetrazolium assays rely on reduction of a dye to a coloured formazan, in cell work by metabolically active cells.

Data set [4] deals with IGROV-1. Nature of the data set: Cytotoxicity against human IGROV1 cells in low folate medium assessed as reduction in metabolic activity at 1 to 150 uM incubated for 24 to 72 hrs by MTS assay. Type of data set: functional, cell-based. The gist of the method: as §2
Data set [5] is described as follows: Retention time of the compound by LC-MS analysis. Type of data set: physicochemical.
In data set [6] the test system is MCF7. The experiment in a line: Cytotoxicity against human MCF7 cells in low folate medium assessed as reduction in metabolic activity at 1 to 150 uM incubated for 24 to 72 hrs by MTS assay. The format is ADME, cell-based. The settings on record: mcf7, 150 µM. The gist of the method: as §2
Data set [7] concerns MCF7. Nature of the data set: Induction of ROS generation in human MCF7 cells at 30 uM incubated for 72 hrs by APF probe-based flow cytometer analysis relative to control. The note with it: mcf7, 72 h. The format is cell-based. The essentials: as §1
Data set [8] relates to MCF7. The experiment in a line: Cytotoxicity against human MCF7 cells in high folate medium assessed as reduction in metabolic activity at 50 uM incubated for 24 to 72 hrs by MTS assay. Type of data set: ADME, cell-based. The settings on record: mcf7, 50 µM. The gist of the method:
(§3)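 MTS assay in standard high folate medium (RPMI-1640 containing 2.3 μM FA, 10% FCS). Cells were treated with 30 or 50 μM compound for 24, 48 and 72 h. Metabolic activity was compared with solvent control.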

The test system of data set [9] is KB. The experiment in a line: Cytotoxicity against human KB cells in high folate medium assessed as reduction in metabolic activity at 30 uM incubated for 24 to 72 hrs by MTS assay. Type of data set: functional, cell-based. The essentials:
as §3

For data set [10], the system named is IGROV-1. Nature of the data set: Cytotoxicity against human IGROV1 cells in low folate medium assessed as metabolic activity at 50 uM incubated for 72 hrs by MTS assay relative to control. Type of data set: functional. The gist of the method:
(§4)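 MTS metabolic-activity assay under low folate conditions (RPMI-1640, 10% dialyzed FCS, supplemented with 2 nM FA). Compounds were added as free ligand at 30 or 50 μM for 24, 48 and 72 h. Activity is expressed relative to DMSO control. Each treatment was run in triplicate and each experiment three times; mean ± SEM.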

In data set [11] the test system is IGROV-1. The experiment in a line: Cytotoxicity against human IGROV1 cells in low folate medium assessed as metabolic activity at 30 uM incubated for 72 hrs by MTS assay relative to control. Type of data set: functional. The essentials:
as §4

The test system of data set [12] is MCF7. Nature of the data set: (§5) Cytotoxicity against human MCF7 cells in low folate medium assessed as metabolic activity at 50 uM incubated for 72 hrs by MTS assay relative to control. The format is ADME, cell-based. The settings on record: mcf7, 72 h, 50 µM. The gist of the method: as §4
In data set [13] the test system is KB. Nature of the data set: Cytotoxicity against human KB cells in low folate medium assessed as metabolic activity at 50 uM measured after 72 hrs by MTS assay relative to control. Type of data set: functional. The gist of the method: as §4
Data set [14] relates to MCF7. The experiment in a line: (§6) Cytotoxicity against human MCF7 cells in low folate medium assessed as metabolic activity at 30 uM incubated for 72 hrs by MTS assay relative to control. Type of data set: ADME, cell-based. The settings on record: mcf7, 72 h, 30 µM. The essentials: as §4
In data set [15] the test system is KB. Nature of the data set: Cytotoxicity against human KB cells in low folate medium assessed as metabolic activity at 30 uM measured after 72 hrs by MTS assay relative to control. Type of data set: functional. The gist of the method:
as §4

Data set [16] concerns KB. The experiment in a line: Cytotoxicity against human KB cells in low folate medium assessed as reduction in metabolic activity at 50 uM measured after 48 hrs by MTS assay. The format is functional, cell-based. The essentials: (§7)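 MTS assay on KB cells under low folate conditions (RPMI-1640, 10% dialyzed FCS, 2 nM FA). Cells were exposed to 30 or 50 μM compound as free ligand for 24, 48 and 72 h and compared with DMSO control. Treatments in triplicate, experiment repeated three times; mean ± SEM.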

For data set [17], the system named is KB. The experiment in a line: Cytotoxicity against human KB cells in low folate medium assessed as reduction in metabolic activity at 30 uM measured after 48 hrs by MTS assay. The format is functional, cell-based. The essentials: as §7
In data set [18] the test system is DNA. The experiment in a line: Induction of Escherichia coli XL1 Blue pUC18 DNA cleavage assessed as turnover frequency in presence of DTT and 1 equivalent of (NH4)2Fe(SO4)2.6H2O at 1 uM by agarose gel electrophoresis method. The format is nucleic-acid assay. The gist of the method:
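Supercoiled pUC18 plasmid DNA was incubated at 37 °C with 1 μM iron complex in the presence of DTT as reductant. Strand cleavage was followed and turnover frequency determined.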

Data set [19] is described as follows: Binding affinity to iron assessed as formation of iron complex in the presence of Fe(ClO4)2 and GSH after 5 mins by LC-MS analysis. The gist of the method: (§8)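 Conjugate kept in tris-HCl buffer pH 8.5 with two equivalents of Fe(ClO4)2 and 5 mM glutathione. LC-MS was used to follow in situ iron-complex formation and disulphide cleavage products at 5 min, 20 min and for a further 3 h.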

The test system of data set [20] is KB. Nature of the data set: Cytotoxicity against human KB cells in high folate medium assessed as reduction in metabolic activity at 30 uM incubated for 24 to 72 hrs in the presence of excess folic acid by MTS assay. Type of data set: functional, cell-based. The essentials:
(§9)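 Competition MTS assay in standard RPMI medium (high folate). Cells were co-treated with 30 μM compound plus 150 μM FA, or with 150 μM FA alone, for 24, 48 and 72 h, and metabolic activity was read by MTS.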

For data set [21], the system named is MCF7. The experiment in a line: Cytotoxicity against human MCF7 cells in high folate medium assessed as reduction in metabolic activity at 30 uM incubated for 24 to 72 hrs in the presence of excess folic acid by MTS assay. The format is ADME, cell-based. The settings on record: mcf7, 30 µM. The essentials:
as §9

The subject of data set [22] is IGROV-1. The experiment in a line: Cytotoxicity against human IGROV1 cells in high folate medium assessed as reduction in metabolic activity at 30 uM incubated for 24 to 72 hrs in the presence of excess folic acid by MTS assay. Type of data set: functional, cell-based. The gist of the method:
as §9

A short description of data set [23]: Stability in pH 8.5 tris-HCl buffer assessed as cleavage of compound in presence of Fe(ClO4)2 and GSH incubated for 3 hrs by LC-MS analysis. The note with it: pH 8.5, 3 h.
Data set [24] can be described thus: as §5. Type of data set: ADME, cell-based. The note with it: MCF7 cells, read-out: Activity. The essentials:
as §4

Data set [25] can be described thus: as §6. The note with it: MCF7 cells, read-out: Activity. The format is ADME, cell-based. The gist of the method:
as §4

A short description of data set [26]: Stability in pH 8.5 tris-HCl buffer assessed as cleavage of compound in presence of Fe(ClO4)2 and GSH incubated for 20 mins by LC-MS analysis. The format is physicochemical. The settings on record: pH 8.5, 20 min. The gist of the method: as §8
The nature of data set [27]: Stability in pH 8.5 tris-HCl buffer assessed as compound cleavage in presence of Fe(ClO4)2 and GSH after 5 mins by LC-MS analysis. The format is physicochemical. The note with it: pH 8.5, 5 min. The essentials: as §8

For `Nc1nc(=O)c2nc(CNc3ccc(C(=O)N[C@@H](CCC(=O)O)C(=O)O)cc3)cnc2[nH]1`, the result in [1], in data set [3] and in [4] was inactive. For the same compound, the outcome in [2] was Active.

In turn, `Nc1nc(O)c2nc(CNc3ccc(C(=O)N[C@@H](CCC(=O)NCCNC(=O)CCSSC[C@H](NC(=O)CC[C@H](N)C(=O)O)C(=O)NCC(=O)O)C(=O)O)cc3)cnc2n1` had a Retention_time in [5] of 8.77 min.

Compound `Nc1nc(O)c2nc(CNc3ccc(C(=O)N[C@@H](CCC(=O)NCCNC(=O)CCS)C(=O)O)cc3)cnc2n1` showed a Retention_time in [5] of 9.12 min.

For `Nc1nc2ncc(CNc3ccc(C(=O)N[C@@H](CCC(=O)O)C(=O)O)cc3)nc2c(=O)[nH]1` [FOLIC ACID], the Activity result in data set [6] was “Non-Toxic”.

Consider `Nc1nc(O)c2nc(CNc3ccc(C(=O)N[C@@H](CCC(=O)NCCNC(=O)CCCCCCC(=O)NCCCNC(=O)c4ccc(CN(Cc5ccccn5)C(c5ccccn5)c5ccccn5)nc4)C(=O)O)cc3)cnc2n1`, for which the “fold change (FC)” value in data set [7] is 1.6. Further, the result in data set [1], in data set [9], in data set [16], in data set [17], in [20] and in [22] was inactive. For the same compound, the Activity result is on record as “Non-Toxic” in data set [8]; 58.1% in data set [10]; 82.4% in data set [11]; “Non-Toxic” in data set [12]; 62.4% in data set [13]; “Non-Toxic” in [14]. Further, the values for the Activity in [15], in data set [18] and in data set [21] were 88.1%, 0.16 s⁻¹ and “Non-Toxic”, respectively. Further, the result in data set [2] and in data set [19] was Active. Further, the Stability result in data set [23] is listed as “Stable”.

In the case of `Nc1nc(O)c2nc(CNc3ccc(C(=O)N[C@@H](CCC(=O)NCCNC(=O)CCSSCCC(=O)NCCCNC(=O)c4ccc(CN(Cc5ccccn5)C(c5ccccn5)c5ccccn5)nc4)C(=O)O)cc3)cnc2n1`, the “fold change (FC)” value is given as 1.6 in data set [7] and 3.5 in data set [1]. The Activity entry was “Non-Toxic” in data set [8]; 22% in [10]; 47.2% in data set [11]; 11.2% in data set [13]; 38.8% in data set [15]; 0.19 s⁻¹ in data set [18]. Moreover, the Activity result in data set [21] is “Non-Toxic”. In addition, the result in data set [9], in [20] and in [22] was inactive. The viability at 72 h, 50 µM in data set [24] was 76.4%. Also, in [25], the viability at 72 h, 30 µM stood at 78.9%. The result in data set [2] and in [19] was Active. Besides, the Stability result in data set [26] and in data set [27] was “Unstable” each time.
